inhibition, IC50 and Activity data for 5 compounds are collected here from ChEMBL document CHEMBL1221177, “Secramine inhibits Cdc42-dependent functions in cells and Cdc42 activation in vitro” (Nat Chem Biol, 2006).

The species named for assay [1] is Xenopus laevis. Description: Inhibition of actin polymerization in N-WASP VCA-stimulated Xenopus laevis egg extract at 10 uM after 1.5 mins by fluorescence assay. Put shortly:
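Xenopus laevis egg extract added at 4 °C to vehicle or compound, followed by VCA polypeptide. Pyrene-actin polymerization then followed by fluorescence in a cuvette at 21 °C.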

The subject of assay [2] is BSC-1. Description: Inhibition of VSVG-EGFP anterograde transport from endoplasmic reticulum to plasma membrane of african green monkey BSC1 cells after 3 hrs by epifluorescence microscopy. It counts as functional, cell-based. As to conditions: Chlorocebus aethiops, BSC-1, 3 h. A digest of the protocol:
(§1)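 BS-C-1 monkey kidney cells expressing temperature-sensitive VSVG-EGFP, held at 40 °C to trap cargo in the ER, then shifted to 32 °C in 100 µg ml-1 cycloheximide. Compound or vehicle (1% DMSO) present during transport. Cells fixed 3 h after release and imaged by wide-field fluorescence. Surface versus perinuclear (beta-COP-costained Golgi) cargo scored. IC50 from dose-response curves, s.e.m. (n = 4).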

The target of assay [3] is Cdc42 protein (Xenopus laevis, UniProt Q9DDV6). Description: Inhibition of CDC42-mediated actin polymerization in PIP2-stimulated Xenopus laevis egg extract after 6 mins by fluorescence assay.
Assay [4] concerns the target Cdc42 protein (Xenopus laevis) (UniProt Q9DDV6). Description: Inhibition of PIP2 liposome-stimulated Cdc42 activation in Xenopus laevis egg extract assessed as inhibition of association of Cdc42(GTPgammaS) with GST-PBD at 1 to 25 uM by Western blot analysis. Put shortly:
(§2)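 Xenopus egg extract (8 mg/ml) with 0.2 mM ATP and 10 µM latrunculin B at 4 °C, moved to 25 °C; compound or vehicle 5 min, then 20 µM GTPγS and 20 µM PIP2 liposomes (48:48:4) 10 min, then 2.5 µM GST-PBD 10 min. Lysis buffer plus glutathione-Sepharose, 45 min at 4 °C; bound Cdc42 by western blot.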
(In general: A western blot detects proteins with antibodies after separation by electrophoresis.)

The target is the same in assay [5]. Description: Effect on GST-PBD binding to recombinant nonprenylated Cdc42 in PIP2 liposome-stimulated Xenopus laevis egg extract at 50 uM by Western blot analysis. Put shortly:
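Xenopus egg extract treated 5 min with compound or vehicle, then 20 nM recombinant nonprenylated Cdc42 (GTPγS or GDP) 10 min, then GST-PBD 10 min. Pulled down on glutathione-Sepharose and Cdc42 detected by western blot; GST-PBD stained with Ponceau S as loading control.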

For assay [6], the target named is T1, Cell division control protein 42 homolog (Homo sapiens, UniProt P60953). Description: Inhibition of Cdc42 binding to PIP2 liposomes at 100 uM after 10 mins. Put shortly: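 Pure 0.5 µM prenylated Cdc42-RhoGDI1 complex, 1 µM RhoGDI1, 1 mM PIP2 liposomes, 100 µM compound or 2% DMSO in reaction buffer, 25 °C. After 10 min, spun 10 min at 200,000g; pellet dot-blotted with anti-Cdc42, quantified and normalized to vehicle; s.e.m., n = 4.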
Target sequence in this assay (P60953 whole entry, looked up): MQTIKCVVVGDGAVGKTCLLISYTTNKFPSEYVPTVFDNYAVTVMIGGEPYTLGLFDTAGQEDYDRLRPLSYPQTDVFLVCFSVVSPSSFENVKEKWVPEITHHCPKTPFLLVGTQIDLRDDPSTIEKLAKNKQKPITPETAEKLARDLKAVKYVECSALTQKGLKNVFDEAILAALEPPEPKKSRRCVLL

For assay [7], the system named is MDCK. Description: Decrease in NCAM-GFP transport from golgi complex of MDCK cells at 10 uM after 20 mins by fluorescence assay. As to conditions: Canis lupus familiaris. Type of assay: functional, cell-based. Put shortly: (§3)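 Nonpolarized MDCK cells expressing NCAM-GFP or p75-GFP in 0.5% BSA; cargo held in Golgi at 20 °C for 30–60 min, then compound or vehicle for 20 min before shift to 32 °C. Perinuclear GFP normalized to total cell fluorescence, expressed as % of t = 0 Golgi signal; s.d., n = 2, 20 cells per condition.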

Assay [8] relates to MDCK. Description: Increase in p75-GFP transport from golgi complex of MDCK cells at 10 uM after 20 mins by fluorescence assay. Type of assay: functional, cell-based. As to conditions: Canis lupus familiaris. Put shortly:
as §3

The target in assay [9] is T1, Cell division control protein 42 homolog. Description: Inhibition of GEF-independent nucleotide exchange activity of prenylated Cdc42 after 3 mins in presence of 4 mM Mg2+ chelator EDTA. Put shortly:
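GDP/[35S]GTPγS exchange by 0.5 µM prenylated Cdc42-RhoGDI1 complex with 1 µM RhoGDI1 and 100 µM PIP2 liposomes, 4 mM EDTA replacing GEF, in Tris pH 7.5 reaction buffer at 25 °C. Started with 10 µM [35S]GTPγS; reactions sampled at 3 min, filtered on nitrocellulose and scintillation counted; s.e.m., n = 3.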
Target sequence in this assay (P60953 whole entry): as the sequence (P60953 whole entry, looked up) above

Assay [10] shares this target. Briefly: Inhibition of GEF-independent nucleotide exchange activity of nonprenylated Cdc42 at 100 uM after 10 mins in presence of 4 mM EDTA.
Target sequence in this assay (P60953 whole entry, looked up): as above
For assay [11] the target is unchanged. Description: Effect on Cdc42-mediated cellular response in human U373MG cells assessed as reorientation of golgi complex 15 uM after 6 hrs by epifluorescence assay. Type of assay: cell-based. The note with it: U-373MG ATCC. A digest of the protocol:
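Confluent U373MG human astrocytoma monolayer preincubated 1 h with 15 µM compound or vehicle, then scratched. At 0 and 6 h fixed, stained with Hoechst and anti-giantin; cells at wound edge with Golgi in the forward 120° sector facing scratch scored polarized. Epifluorescence; s.e.m., n = 3, >100 cells per condition.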
Target sequence in this assay (P60953 whole entry, looked up): as above

The target in assay [12] is Cell division control protein 42 homolog (Rattus norvegicus) (UniProt Q8CFN2). Briefly: Inhibition of Cdc42 binding to rat liver golgi membrane at 10 to 150 uM by Western blot analysis. Put shortly: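 Bovine brain cytosol incubated with compound or 1% DMSO, then 20 µM GTPγS and 0.2 mg/ml rat liver Golgi membranes added. Membrane-bound Cdc42 and β-COP analyzed by western blot.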

Assay [13] relates to BSC-1. Description: Inhibition of VSVG-EGFP anterograde transport from endoplasmic reticulum to golgi complex of african green monkey BSC1 cells at 12.5 uM after 3 hrs by epifluorescence microscopy. As to conditions: Chlorocebus aethiops. Type of assay: functional, cell-based. Put shortly:
as §1

Assay [14] deals with Cdc42 protein (Xenopus laevis) (UniProt Q9DDV6). Description: Inhibition of GST-PBD binding to Cdc42 in Xenopus laevis egg extract assessed as Cdc42(GTPgammasS) activation at 50 uM treated after addition of GST-PBD by Western blot analysis.
The target is the same in assay [15]. Briefly: Inhibition of GST-PBD binding to Cdc42 in Xenopus laevis egg extract assessed as Cdc42(GTPgammasS) activation at 50 uM treated before addition of GST-PBD by Western blot analysis.
Assay [16] concerns BSC-1. Description: Effect on perinuclear localization of trans-Golgi network in african green monkey BSC1 cells at 12.5 uM after 2.5 hrs by epifluorescence microscopy. It counts as functional, cell-based. As to conditions: Chlorocebus aethiops.
Assay [17] deals with BSC-1. Description: Effect on transferrin translocation from golgi complex to endoplasmic reticulum of african green monkey BSC1 cells at 12.5 uM after 2.5 hrs by epifluorescence microscopy. Type of assay: functional, cell-based. As to conditions: Chlorocebus aethiops.
Assay [18] relates to BSC-1. Description: Effect on transferrin endocytosis in african green monkey BSC1 cells at 12.5 uM after 2.5 hrs by epifluorescence microscopy. As to conditions: Chlorocebus aethiops. It counts as functional, cell-based.
The target of assay [19] is Cdc42 protein (Xenopus laevis) (UniProt Q9DDV6). Description: Inhibition of CDC42-mediated actin polymerization in PIP2-stimulated Xenopus laevis egg extract at 0.1 to 100 uM by fluorescence assay.
For assay [20], the species on record is Xenopus laevis. Description: Inhibition of actin polymerization in N-WASP VCA-stimulated Xenopus laevis egg extract at 20 uM after 1.5 mins by fluorescence assay.
Assay [21] concerns the target T1, Cell division control protein 42 homolog. Briefly: Inhibition of nucleotide exchange activity of PIP2-stimulated Cdc42 at 25 uM by liquid scintillation counting.
Target sequence in this assay (P60953 whole entry, looked up): as above
Assay [22] has the same target. Briefly: Effect on GEF interaction with PIP2-stimulated Cdc42 at 25 uM by liquid scintillation counting.
Target sequence in this assay (P60953 whole entry, looked up): as above
For assay [23] the target is unchanged. Description: Effect on nucleotide binding activity of PIP2-stimulated Cdc42 at 25 uM by liquid scintillation counting.
Target sequence in this assay (P60953 whole entry, looked up): as above
The target is the same in assay [24]. Description: Inhibition of GEF-independent nucleotide exchange activity of prenylated Cdc42 assessed as protein dissociation from […] complex at 100 uM after 3 mins in presence of 4 mM Mg2+ chelator EDTA.
Assay [25] has as its system Lipid bilayer. Briefly: Binding affinity to phosphatidylinositol 4,5-bisphosphate liposome at 50 uM by electron microscopy. A digest of the protocol:
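PIP2 liposomes (100 µM) incubated with compound or 1% DMSO, with 1% Triton X-100 as comparator. Samples in reaction buffer adsorbed on glow-discharged carbon grids, negatively stained with 1.2% uranyl acetate and imaged by EM at 80 kV.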

Assay [26] deals with Lipid bilayer. Description: Binding affinity to phosphatidylinositol 4,5-bisphosphate liposome assessed as dynamin2-stimulated GTP hydrolysis at 25 uM by scintillation counting. Put shortly: (§4)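 Truncated His-tagged human dynamin 2 (proline-rich domain, aa 736–866, deleted), expressed in BL21, mixed with PIP2 liposomes (65:32:3 PC:PI:PIP2, 0.1-µm extruded) and compound in 1% DMSO vehicle. 20 µM [γ-32P]GTP added in Tris pH 7.5/150 mM NaCl/2.5 mM MgCl2/DTT, 25 °C. After 20 min, charcoal-quenched aliquot centrifuged and released 32P-phosphate scintillation counted; s.e.m., n = 3.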

Assay [27] deals with Lipid bilayer. Briefly: Binding affinity to phosphatidylinositol 4,5-bisphosphate liposome assessed as dynamin2-stimulated GTP hydrolysis at 250 uM by scintillation counting. Put shortly:
as §4

The target in assay [28] is Cdc42 protein (Xenopus laevis) (UniProt Q9DDV6). Briefly: Inhibition of PIP2 liposome-stimulated Cdc42 activation in Xenopus laevis egg extract assessed as inhibition of association of Cdc42(GTPgammaS) with GST-PBD at 50 uM by Western blot analysis. A digest of the protocol: as §2

Calls of active or inactive are those of the source. The rule behind the calls is not given here.

Sequence of Cdc42 protein (Xenopus laevis) (Q9DDV6 as listed by the source): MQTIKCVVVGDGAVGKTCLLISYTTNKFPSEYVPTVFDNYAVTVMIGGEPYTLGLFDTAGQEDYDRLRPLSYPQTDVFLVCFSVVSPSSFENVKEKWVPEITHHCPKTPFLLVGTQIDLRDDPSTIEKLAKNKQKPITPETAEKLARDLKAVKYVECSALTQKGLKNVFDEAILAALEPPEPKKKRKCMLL
Sequence of Cdc42 protein (Q9DDV6 whole entry): as the sequence (Q9DDV6 as listed by the source) above
Sequence of Cell division control protein 42 homolog (Rattus norvegicus) (Q8CFN2 whole entry, looked up): as the sequence (P60953 whole entry, looked up) above

Turning to `C/C1=C/C(=O)O[C@@H]2C[C@@H](CC[C@H](C)/C=C\CC1)O[C@@](O)([C@@H]1CSC(=O)N1)C2`, the inhibition result in [1] is “Active”.

For `COc1ccc(CS[C@@H]2C/C(=N/OCc3ccccc3)C[C@H]3Oc4c(Br)c(OCC5CC5)cc5c4[C@]32C[C@@H](CO)NC5)cc1` [SECRAMINE A], the IC50 came to 12 µM in assay [2], 1000 nM in [3] and 9 µM in assay [9]. Moreover, the inhibition result in assay [4], in assay [6], in [7], in assay [8], in assay [12] and in assay [15] was “Active” in each case. In addition, in assay [21], the inhibition entry was “Active”. Moreover, the outcome in [5], in assay [16], in [17], in [18], in assay [22] and in assay [23] was inactive. The outcome in assay [25] and in [26] was inactive. Moreover, the inhibition result in assay [10], in assay [13], in [14], in assay [20] and in [24] was “inactive” each time. Also, in [11], the Activity turned out to be 45%. The result in assay [19] was Active.

Consider `NC[C@@H]1O[C@H](O[C@H]2[C@@H](O)[C@H](O[C@@H]3[C@@H](O)[C@H](N)C[C@H](N)[C@H]3O[C@H]3O[C@H](CN)[C@@H](O)[C@H](O)[C@H]3N)O[C@@H]2CO)[C@H](N)[C@@H](O)[C@@H]1O`, for which the result in assay [27] was Active.

In the case of `CO/N=C1\C[C@H]2Oc3c(Br)c(OCC4CC4)cc4c3[C@@]2(C[C@@H](CO)NC4)[C@H](SCc2ccc(OC)cc2)C1` [SECRAMINE B], the IC50 in [2] was found to be 12 µM; in assay [3] it was 3000 nM; in [9] it was 7 µM. In addition, the inhibition result in assay [13] and in [24] was “inactive” in each case. In addition, in [19], the result was Active. The inhibition result in [21] was “Active”. Moreover, the outcome in assay [22] and in [23] was inactive.

`COc1ccc(CS[C@@H]2C/C(=N/OCc3ccccc3)C[C@H]3Oc4c(Br)c(OCC5CC5)cc5c4[C@]32C[C@@H](CO)N(C(C)=O)C5)cc1`: the inhibition result in assay [13], in [28] and in assay [21] was “inactive” throughout. In addition, the outcome in [19], in assay [22] and in assay [23] was inactive.

Usually IC50 stands for the point on the concentration scale where inhibition reaches its midpoint.
